Assays:
[1] = test system: murine genetically engineered T-ALL and human T-ALL cell lines such as MOLT4, Jurkat, HPB-ALL and KARPAS45; conditions: cited from earlier work
T-ALL cell lines = format: cell-based, human; conditions: read-out: IC50 values, 72 hours of culture
Method in brief: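 Human T-ALL cell lines (CEM, Jurkat, MOLT4, Loucy, PEER) were cultured with a range of test compound concentrations for 72 hours. IC50 was calculated from the dose-response curves. Values are means ± S.D. of three independent experiments, compared by one-way ANOVA with Tukey's multiple comparison test.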

[2] = for changes in complete blood count, liver and kidney functions, histopathological examination of some organs: NOD/SCID mice treated with up to 150 mg/kg
Jurkat cells = assay: Systemic T-ALL, tail-vein injection of luciferase-expressing Jurkat cells; format: in vivo, NOD/SCID mice; conditions: S2157 50 mg/kg, OG-L002 12.5 mg/kg (its MTD), twice a week for 3 weeks
[3] = test system: mitogen-activated normal T-lymphocytes; assay: Viability of mitogen-activated normal T-lymphocytes; format: cell-based
MOLT4 cells [4] = format: in vivo, NOD/SCID mice; conditions: for effect on CNS leukemia: murine xenotransplant model, histopathological examination / imaging
[5] = Pharmacokinetic study, plasma and brain concentrations by LC-MS/MS; format: in vivo, NOD/SCID mice; conditions: for Brain/Plasma ratio / AUC / Brain concentration at 0.5 h / Plasma concentration at 0.5 h / T1/2 / nAUC (dose-normalized AUC): NOD.CB17-PrkdcSCID/J mice, single intraperitoneal injection, 50 mg/kg, n = 3; for Brain/Plasma ratio: 0.5 h
T-ALL cells = assay: Subcutaneous T-ALL xenograft; format: in vivo, NOD/SCID mice; conditions: for side effects / size of subcutaneous tumors: intraperitoneal injection at 50 mg/kg, 3 times a week
[6] = test system: ZEB2-positive ETP-ALL cell lines such as Loucy and PEER; assay: Efficacy in relation to ZEB2 expression in T-ALL and ETP-ALL cell lines; format: cell-based, human
MOLT4 cells [7] = assay: Isobologram / combination index analysis with anti-leukemic drugs; format: cell-based, human; conditions: 72 hours
Method in brief: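 MOLT4 cells exposed to each of several anti-leukemia drugs, without or with the test compound, for 72 h to generate dose-response curves for each combination. Combination index calculated by the Chou–Talalay method; CI <1.0 taken as synergism. Mean ± S.D. from three independent experiments.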

[8] = test system: CD34-positive normal hematopoietic progenitor cells; assay: Viability of CD34-positive normal bone marrow progenitor cells; format: cell-based; conditions: 72 hours, with stem cell factor and thrombopoietin
Method in brief: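 Purchased CD34-positive normal bone marrow progenitor cells were cultured with stem cell factor and thrombopoietin, without or with various concentrations of test compound, for 72 hours. Jurkat cells were treated in parallel as a control. Viability was measured by MTT reduction as a percentage of untreated controls. Values are mean ± S.D. of three independent experiments, compared by one-way ANOVA with Bonferroni post-hoc test.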

primary T-ALL cells = assay: Combination with anti-leukemic drugs in primary T-ALL cells; format: cell-based, human
T-ALL = conditions: read-out: IC50 values; cited from earlier work
[9] = single intraperitoneal injection at 50 mg/kg, NOD/SCID and ICR mice

| Compound | IC50 (T-ALL cell lines) [µM] | anti-leukemic activity in Jurkat-transplanted mice (Jurkat cells) | viability of mitogen-activated normal T-lymphocytes [3] | effect on CNS leukemia (MOLT4 cells [4]) | Brain/Plasma ratio [5] | AUC [5] [µM·h] | Brain concentration at 0.5 h [5] [µmol/kg] | Plasma concentration at 0.5 h [5] [µM] | T1/2 [5] [h] | nAUC (dose-normalized AUC) [5] [µM·h] | side effects (T-ALL cells) | size of subcutaneous tumors (T-ALL cells) | changes in complete blood count, liver and kidney functions, histopathological examination of some organs [2] | efficacy in ZEB2-positive ETP-ALL cell lines [6] | combined effect with L-asparaginase (MOLT4 cells [7]) | combined effect with dexamethasone (MOLT4 cells [7]) | viability of CD34-positive normal hematopoietic progenitor cells [8] | other results |
| --- | --- | --- | --- | --- | --- | --- | --- | --- | --- | --- | --- | --- | --- | --- | --- | --- | --- | --- |
| O=C(O)c1ccc(CN2CCC(CN[C@@H]3C[C@H]3c3ccccc3)CC2)cc1 [GSK2879552] | – | – | – | – | – | – | – | – | – | – | – | – | – | – | – | – | – | pro-apoptotic activity [1]: failed to show pro-apoptotic activity |
| N[C@H]1C[C@@H]1c1ccc(-c2cccc(O)c2)cc1 [OG-L002, reference compound] | ≥ 20 | failed to show anti-leukemic activity | – | – | – | – | – | – | – | – | – | – | – | – | – | – | – | maximum tolerated dose (MTD) ([2]; NOD/SCID mice, intraperitoneal injection): 12.5 mg/kg; dose after which recipients died immediately ([2]; NOD/SCID mice, intraperitoneal injection, unknown causes): ≥ 25 mg/kg |
| N[C@@H]1C[C@H]1c1cc(F)cc(F)c1OCc1ccccc1 [S2101] | ≥ 20 | – | – | – | – | – | – | – | – | – | – | – | – | – | – | – | – | – |
| Cl.N[C@H]1CCN(C(=O)CN[C@@H]2C[C@H]2c2cc(F)cc(F)c2OCc2ccccc2)C1 [S2116] | – | – | modestly inhibited | failed to eradicate CNS disease | 0.17 ± 0.03 | 41.78 ± 8.66 | 1.35 ± 0.39 | 8.17 ± 2.80 | 10.88 ± 2.97 | 0.84 ± 0.17 | negligible side effects, such as moderate leukocytosis and thrombocytopenia without bleeding tendency | less than 20 % of that in the untreated control | no obvious changes were observed | relatively ineffective | synergistic | additive | did not affect the viability | overall survival of MOLT4-inoculated mice (T-ALL cells; MOLT4-inoculated NOD/SCID mice): significantly prolonged; combined effect with cytosine arabinoside (MOLT4 cells [7]): additive |
| CN1CCN(C(=O)CN[C@@H]2C[C@H]2c2cc(F)cc(F)c2OCc2ccccc2)CC1.Cl [S2157] | – | therapeutic benefit of S2157 including the eradication of CNS disease | modestly inhibited | CNS leukemia nearly disappeared | 13.0 ± 6.26 | 5.75 ± 3.67 | 64.0 ± 3.46 | 5.71 ± 2.47 | 0.88 ± 0.04 | 0.11 ± 0.07 | negligible side effects, such as moderate leukocytosis and thrombocytopenia without bleeding tendency | less than 20 % of that in the untreated control | no obvious changes were observed | relatively ineffective | synergistic | synergistic | did not affect the viability | hazard ratio against untreated mice, single agent (MOLT4 cells [4]; 50 mg/kg ip twice a week, log-rank test, P = 0.0246): 0.2371; hazard ratio against untreated control, combination with dexamethasone (MOLT4 cells [4]; S2157 50 mg/kg ip twice a week plus dexamethasone 10 mg/kg ip 5 times a week): 0.1787; neurotoxicity (MOLT4 cells [4]; murine xenografts): without detectable neurotoxicity; growth of MOLT4 cells (bioluminescence) (MOLT4 cells [4]; twice-per-week injection at either 30 mg/kg or 50 mg/kg): almost completely suppressed the growth of MOLT4 cells in most but not all mice; combined effect with L-asparaginase (primary T-ALL cells): synergy; combined effect with dexamethasone (primary T-ALL cells): synergy; brain/plasma concentration ratio relative to S2116 [5, 9]: > 75 fold; maximal brain concentration relative to S2116 [5, 9]: approximately 50 fold; combined effect with 4-hydroxycyclophosphamide (4-OHCY) (MOLT4 cells [7]): additive; combined effect with bortezomib (MOLT4 cells [7]): additive |
| Cn1cc(C(=O)Nc2ccc([C@@H]3C[C@H]3NCC3CC3)cc2)cn1 [T-3775440] | – | – | – | – | – | – | – | – | – | – | – | – | – | – | – | – | – | IC50 (T-ALL): > 10 µM |
